# Rad51 HR inh: blocks human Rad51 in homologous recombination | inhibition, % at 10 µM | actives 0.085% (n = 200,000) | hRad51 DNA strand exchange, fluorescence dequenching | Q06609;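 active means inhibition above 40% at the single screening dose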
# Target sequence (Q06609 whole entry, looked up): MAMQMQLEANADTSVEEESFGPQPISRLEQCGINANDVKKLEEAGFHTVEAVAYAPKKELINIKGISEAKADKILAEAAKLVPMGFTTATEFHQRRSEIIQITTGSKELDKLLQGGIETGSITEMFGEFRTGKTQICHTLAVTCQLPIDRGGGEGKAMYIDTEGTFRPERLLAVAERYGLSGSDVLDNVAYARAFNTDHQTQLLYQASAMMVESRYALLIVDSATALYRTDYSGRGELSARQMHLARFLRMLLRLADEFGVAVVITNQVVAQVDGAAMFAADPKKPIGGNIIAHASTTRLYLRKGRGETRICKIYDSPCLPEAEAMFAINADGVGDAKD
#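 Material: hRad51 filaments on single-stranded DNA; Reagent: Donor/quencher-labelled 47-bp dsDNA substrate; Compound: 10 µM final, single point; Schedule: 37 °C 15-min filament assembly, 30-min compound preincubation, 15-min exchange; Technique: FRET fluorescence, excitation 485 nm, emission 520 nm; Benchmarks: control wells and blank wells on each plate.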
# PMI act: phosphomannose isomerase (human) activation; actives 0.005% (n = 190,000); activation factor at 20 µM; purified human PMI, coupled resazurin fluorescence, 20 min; stronger effect = higher value; 1 = vehicle control, 0 substrate-free wells; P34949; AID 1214;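 active means activation factor of 2 or more at 20 µM, relative to plate controls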
# WT yeast gro inh: growth inhibition of WT yeast, mitochondrial fusion screen | mitochondrial fusion phenotypic screen, WT strain | inhibition, % at 10 µM | actives 2.1% (n = 190,000) | AID 1362; in the data active means inhibition above about 58%; tested in S. cerevisiae
# m-calpain inh: inhibitors of pig calpain II | purified calpain II, fluorogenic peptide substrate, 30 min | inhibition, % at 16 µM | actives 0.37% (n = 220,000) | AID 1236;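 active means inhibition above about 50%, limit read from the data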
# Lmaj promast: Leishmania major promastigote growth inhibition. Leishmania major promastigotes, resazurin fluorescence viability. actives 9% (n = 200,000). inhibition, % at 10 µM. AID 1063; in the data active means inhibition above about 50%;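 further: promastigotes grown with compound for 44 hours at 28 °C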
# PMI act satM6P: PMI (human) activation, high substrate. P34949. coupled PMI enzyme assay, resazurin fluorescence, 20 min; stronger effect = higher value; 1 = untreated enzyme, 0 = substrate-free blank. activation factor at 20 µM. actives 0.34% (n = 190,000);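 active means activation factor of 2 or more at 20 µM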
#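 Test system: Human PMI in coupled enzyme assay | Input: 15 ng/mL PMI | Medium: HEPES-buffered pH 7.4 with magnesium and detergent | Compound: One concentration, 20 µM, in 1% DMSO | Incubation: Enzyme reaction with compound 20 min at room temperature | Detection: Diaphorase-driven resazurin-to-resorufin fluorescence, excitation 544, emission 590 nm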
# A number is an active result; 0 = inactive; - = no result shown. This is a sample that favours compounds with a hit; in the whole collection about 9.8% have one here.
SMILES,Rad51 HR inh,PMI act,WT yeast gro inh,m-calpain inh,Lmaj promast,PMI act satM6P
CC(c1nnnn1C(C)(C)C)N(Cc1cccnc1)Cc1ccccc1Cl (centres undefined),0,0,0,0,96,0
CCn1c(NCc2cccc(OC)c2OC)nc2ccccc21,0,0,0,0,0,0
COc1cccc(C(=O)N2CCN(C3CCC(c4ccccc4)CC3)CC2)c1OC (centres undefined),0,0,0,0,100,0
COc1cc(/C=C(\C#N)C(=O)Nc2ccc3c(c2)OCCO3)ccc1O,-,-,-,0,-,-
CCOC(=O)c1c(NC(=O)CCN2CCOCC2)sc2c1CC(C)(C)OC2,-,0,0,0,0,0
CCOc1ccc(OC(=O)C(CCS(C)(=O)=O)N2C(=O)c3ccccc3C2=O)cc1 (centres undefined),0,0,0,0,72,0
COc1ccc(/C=C/C(=O)Oc2cccc(/C=N/NC(=O)Cc3ccc(Br)cc3)c2)cc1,0,-,-,0,-,-
Nc1ccccc1C(=O)/C=C/c1ccc2c(c1)OCO2,0,0,0,0,58,0
CN(c1ccccc1)S(=O)(=O)c1cccc(C(=O)OCC(=O)NCc2ccc3c(c2)OCO3)c1,0,0,0,0,0,0
CC1=CC(C)C2(CO)COC(c3ccc(O)cc3)C1C2C (centres undefined),0,0,0,0,0,0
CS(=O)(=O)n1nc(C(=O)N2CCOCC2)nc1N,-,0,0,0,0,0
OC(COc1ccc(OCc2ccccc2)cc1)CN1CCCCC1 (centres undefined),0,0,0,0,96,0
Cc1ccc(-n2cc(-c3ccccc3)c3c(N4CCOCC4)ncnc32)cc1,0,0,71,0,0,0
CCOC(=O)C(C(=O)Nc1nccs1)C1CCCCC1 (centres undefined),0,0,0,0,52,0
Cc1ccc(-c2cc(C(=O)NCc3ccccn3)c3ccccc3n2)cc1,0,0,0,0,0,0
CCn1cc([N+](=O)[O-])c(C(=O)N2N=C(c3ccc4ccccc4c3)CC2c2ccccc2O)n1 (centres undefined),0,0,0,0,0,0
COC(=O)c1cc(=O)n(CCc2ccccc2F)c(=Nc2ccc(F)c(Cl)c2)s1,0,0,0,0,98.6,0
CSc1ccccc1NC(=O)CSc1nncs1,0,0,0,0,0,0
CCOC(=O)c1cnc(-c2ccccc2)nc1Oc1ccccc1,0,0,0,0,0,0
CCOC(=O)CSc1nc2sc(C)c(C)c2c(=O)n1C,0,0,0,0,0,0
COc1ccc(Cl)cc1NC(=O)Cc1c(F)cccc1Cl,0,0,0,0,0,0
COc1ccc(CSCC(=O)N/N=C/c2ccccc2O)cc1,0,0,0,0,68,0
COP(=O)(OC)C(Nc1ccc(C)cc1)c1ccc([N+](=O)[O-])cc1 (centres undefined),0,0,0,0,0,0
COc1ccc(C(CCN(Cc2ccc(OC)c(OC)c2)C(C)=O)c2ccccc2)cc1 (centres undefined),0,0,0,0,0,0
O=C(Cn1nnc(-c2ccccc2)n1)N1CCN(S(=O)(=O)c2ccc(Cl)cc2)CC1,0,0,0,0,0,0
SMILES,Rad51 HR inh,PMI act,WT yeast gro inh,m-calpain inh,Lmaj promast,PMI act satM6P
Cc1ccc([N+](=O)[O-])cc1NC(=S)NC(=O)c1cccs1,0,0,0,0,0,0
O=C(CSc1n[nH]c(=O)[nH]c1=O)N/N=C/c1ccccc1O,0,0,0,0,100,0
S=C(Nc1ccc2nsnc2c1)NC1CCCCC1,0,0,0,0,81.6,0
CN(C)CCCN=Cc1c(O)n(Cc2ccccc2)c(=O)c2ccccc12,0,0,-,0,92.4,0
CCCCc1ncc(CN2CCN(Cc3ccc(C)cc3)C(CCO)C2)[nH]1 (centres undefined),0,0,0,0,0,0
CCOC(=O)c1ccc(-n2c(CN3CCC(O)CC3)nc3ccc([N+](=O)[O-])cc3c2=O)cc1,0,0,0,0,0,0
COc1cc(COCC(O)CN2CCN(Cc3ccccc3)CC2)cc(OC)c1OC (centres undefined),0,0,0,0,88,0
C/C(=N\NC(=O)C(=O)Nc1cccc(Cl)c1C)c1ccncc1,0,0,0,0,68.8,0
O=C(/C=C\c1ccc2c(c1)OCO2)CC1(O)C(=O)Nc2ccccc21 (centres undefined),0,-,-,0,-,-
OCCNc1ncnc2c1c(-c1ccccc1)c(-c1ccccc1)n2Cc1ccco1,0,0,0,0,0,0
Cn1cc(CN2CCC[C@H]2CO)c(-c2cccc(Cl)c2)n1,0,0,0,0,0,0
CCN(CC)CCCNC(=O)c1cc2nc3c(c(C(F)(F)F)n2n1)CCc1ccccc1-3,0,0,0,0,96.4,0

# Screening results (PubChem BioAssay)
